{"source": "paper PMC3988263", "about": "(European journal of pharmacology, 2011)", "key": {"[1]": {"system": "mice (sedation or ataxia)", "test": "Gross observation in open fields", "format": "in vivo, mouse", "conditions": "doses below 200 mg/kg"}, "[2]": {"system": "human CYP2D6", "conditions": "ref Bui et al., 2008; cited from earlier work"}, "[3]": {"system": "pentylenetetrazol model", "conditions": "ref Handforth et al., 2010; cited from earlier work"}, "[4]": {"system": "human recombinant CYP3A4", "conditions": "ref Bui et al., 2008; cited from earlier work"}, "[5]": {"system": "high voltage calcium channels", "conditions": "at 100 µM; ref Huang et al., 2004; Li et al., 2005; cited from earlier work"}, "[6]": {"system": "mice (sedation/motor function)", "test": "Horizontal wire test of behavioral toxicity", "format": "in vivo, mouse"}, "[7]": {"system": "mouse liver microsomes (cytochrome P450, harmaline O-demethylation)", "test": "Harmaline O-demethylation to harmalol in mouse liver microsomes", "format": "in vitro ADME"}, "[8]": {"system": "harmaline-induced tremor in ICR mice", "test": "Tremor measurement in the harmaline model", "format": "in vivo, mouse", "conditions": "harmaline 20 mg/kg", "procedure,_shortened": "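Male ICR mice (20–24 g) sat on a motion-sensing platform; 20 min baseline, then harmaline 20 mg/kg, then test compound or saline vehicle 15 min later (time 0); 100 min recording; 5–6 mice/group. Read-out was 10–16 Hz motion power as % of 0–33 Hz power over 20–60 and 60–100 min. Reduction = 100×(1−[(DT−DB)/(mean VT−mean VB)]) versus vehicle group; repeated-measures ANOVA.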"}, "[9]": {"system": "CYP3A (mouse liver microsomes)"}, "[10]": {"system": "mice (retention time on inverted wire grid)", "test": "Inverted grid test of behavioral toxicity", "format": "in vivo, mouse"}, "[11]": {"system": "GABAA receptor α1-null mice (tremor)", "test": "Tremor measurement in the GABAA receptor α1-null model", "format": "in vivo, mouse", "conditions": "for tremor reduction compared to baseline: 20 mg/kg i.p., 30 min after drug, tail suspension"}, "[12]": {"system": "blood pressure", "conditions": "ref Dogrul et al., 2003; cited from earlier work"}, "[13]": {"conditions": "ref Ertel and Clozel, 1997; cited from earlier work"}, "[14]": {"system": "cytochrome P450 (harmaline O-demethylation to harmalol)", "test": "Harmaline O-demethylation to harmalol in mouse liver microsomes", "format": "in vitro ADME", "conditions": "mouse, mouse liver microsomes, pH 7.5, probe harmaline (10 µM)"}, "[15]": {"conditions": "12.5 mg/kg i.p., 20–60 min post-drug"}, "[16]": {"conditions": "12.5 mg/kg i.p., 60–100 min post-drug"}}, "data": [{"compound": "CC(C)[C@H]1c2ccc(F)cc2CC[C@@]1(CCN(C)CCCc1nc2ccccc2[nH]1)OC(=O)C1CC1.Cl.Cl", "note": "[NNC 55-0396, (1S,2S)-2-(2-(N-[(3-benzimidazol-2-yl)propyl]-N-methylamino)ethyl)-6-fluoro-1,2,3,4-tetrahydro-1-isopropyl-2-naphtyl cyclopropanecarboxylate dihydrochloride]", "values": [{"measurement": "gross observations in open fields: sedation or ataxia", "setting": "[1]", "result": "did not reveal sedation or ataxia"}, {"measurement": "Ki for human CYP2D6 relative to mibefradil", "setting": "[2]", "result": "one-fourth that of mibefradil"}, {"measurement": "anti-seizure efficacy", "setting": "[3]", "result": "anti-seizure efficacy"}, {"measurement": "fold higher Ki than mibefradil", "setting": "[4]", "result": 9, "unit": "fold"}, {"measurement": "effect against high voltage calcium channels", "setting": "[5]", "result": "no effect"}, {"measurement": "dose at which 3/6 failed the horizontal wire test", "setting": "[6]; mouse, in vivo, ip", "result": 300, "unit": "mg/kg"}, {"measurement": "maximal dose at which 6/6 mice passed the horizontal wire test", "setting": "[6]; mouse, in vivo, ip", "result": 200, "unit": "mg/kg"}, {"measurement": "Ki", "setting": "[7]", "result": 950, "unit": "nM"}, {"measurement": "Ki for harmaline O-demethylation relative to mibefradil", "setting": "[7]", "result": "approximately three-fold higher"}, {"measurement": "O-demethylation of harmaline, percentage of normal (mean ± S.D.)", "setting": "[7]; drug 100 nM, 10 µM harmaline, mouse liver microsomes", "result": "103.7 ± 12.8", "unit": "%"}, {"measurement": "O-demethylation of harmaline, percent of normal (mean ± S.D.)", "setting": "[7]; drug 10 µM, 10 µM harmaline, mouse liver microsomes", "result": "46.6 ± 5.3", "unit": "%"}, {"measurement": "tremor generation reduced compared to the vehicle group", "setting": "[8]; [15]", "result": "48.5 ± 12.4", "unit": "%"}, {"measurement": "tremor generation reduced compared to the vehicle group", "setting": "[8]; [16]", "result": "48.9 ± 13.6", "unit": "%"}, {"measurement": "tremor generation reduced compared to the vehicle group", "setting": "[8]; 20 mg/kg i.p., 20–60 min post-drug", "result": "73.6 ± 20.1", "unit": "%"}, {"measurement": "tremor generation reduced compared to the vehicle group", "setting": "[8]; 20 mg/kg i.p., 60–100 min post-drug", "result": "85.1 ± 29.1", "unit": "%"}, {"measurement": "Ki", "setting": "[9]", "result": 710, "unit": "nM"}, {"measurement": "Ki for testosterone 6-β-hydroxylation relative to mibefradil", "setting": "[9]", "result": "over five-fold higher"}, {"measurement": "appearance (sedation) of drug/harmaline mice", "setting": "[10]; drug 20 mg/kg i.p. then harmaline 20 mg/kg s.c.", "result": "did not appear sedated"}, {"measurement": "retention on the inverted grid compared with vehicle/harmaline mice", "setting": "[10]; mouse, in vivo", "result": "better than vehicle/harmaline mice"}, {"measurement": "tremor reduction compared to baseline", "setting": "[11]", "result": 49.2, "unit": "%"}, {"measurement": "effect on the tremor motion power peak", "setting": "[11]; 40 mg/kg i.p., individual α1-null mouse, retest 30 min later", "result": "suppressed the tremor motion power peak"}]}, {"compound": "COc1ccc2c3c([nH]c2c1)C(C)=NCC3", "note": "[harmaline]", "values": [{"measurement": "retention time on the wire grid compared with vehicle/vehicle controls", "setting": "[10]; vehicle-pre-treated mice, harmaline 20 mg/kg s.c., test 30 min later", "result": "reduced retention times on the wire grid"}]}, {"compound": "COCC(=O)O[C@]1(CCN(C)CCCc2nc3ccccc3[nH]2)CCc2cc(F)ccc2[C@@H]1C(C)C", "note": "[mibefradil]", "values": [{"measurement": "dose reported to produce severe hypotension", "setting": "[12]", "result": 30, "unit": "mg/kg"}, {"measurement": "crossing of the blood–brain-barrier", "setting": "[13]", "result": "does not cross the blood–brain-barrier"}, {"measurement": "maximal dose at which 6/6 mice passed the horizontal wire test", "setting": "[6]; i.p., tested at 10-min intervals for 1.5 h", "result": 20, "unit": "mg/kg"}, {"measurement": "dose at which 3/6 failed the horizontal wire test", "setting": "[6]; mouse, in vivo, ip, 1.5 h", "result": 30, "unit": "mg/kg"}, {"measurement": "Ki at 20 min", "setting": "[14]", "result": 290, "unit": "nM"}, {"measurement": "Ki for harmaline O-demethylation relative to NNC 55-0396", "setting": "[7]; mouse liver microsomes", "result": "less than a third that of NNC 55-0396"}, {"measurement": "tremor generation reduced compared to the vehicle group", "setting": "[8]; [15]", "result": "23.1 ± 3.9", "unit": "%"}, {"measurement": "tremor generation reduced compared to the vehicle group", "setting": "[8]; [16]", "result": "20.8 ± 11.5", "unit": "%"}, {"measurement": "appearance (sedation) of drug/harmaline mice", "setting": "[10]; mouse, in vivo", "result": "appeared sedated"}, {"measurement": "retention on the inverted grid compared with vehicle/harmaline mice", "setting": "[10]; mouse, in vivo", "result": "worse retention"}, {"measurement": "tremor reduction compared to baseline", "setting": "[11]", "result": "no effect on tremor"}]}]}
